# Experimental data pooled from the literature.
# Protocols differ between the studies behind these lines.
Structure (SMILES),test system,conditions,Cmax
CCOC(=O)c1c(NC(=O)CNC(C)C)sc2c1CCCCC2,"male mouse, plasma","intraperitoneal, 5 mg/kg, single dose",0.193 µg/mL
Cc1cc(-c2ccnc3[nH]cc(F)c23)cc(F)c1[C@@]1(O)[C@H](C)CN(C(=O)CN)C[C@@H]1C,"male CD-1 mouse, plasma","intravenous, 1 mg/kg",1.98 µg/mL
NCc1cc2c(cc1F)C(=O)N(C1CCC(=O)NC1=O)C2 (centres unmarked),"male CD-1 mouse, plasma","oral, 10 mg/kg",0.0972 µg/mL
Cc1nc2ccc(OCc3ccc(C(F)(F)F)cc3)cc2[nH]1,"male BALB/c mouse, plasma","oral, 10 mg/kg",5.89 µg/mL
CN(C)C(=O)c1cc2cnc(Nc3ccc(-c4ccc5c(=O)cc(N6CCOCC6)oc5c4)cc3)nc2n1C1CCCC1.Cl,"BALB/c mouse, plasma","intravenous, 2 mg/kg",3.69 µg/mL
O=C1CCC(N2Cc3cc(C4CCN(Cc5ccccc5)CC4)ccc3C2=O)C(=O)N1 (centres unmarked),"male CD-1 mouse, plasma","oral, 3 mg/kg",0.273 µg/mL
NCc1ccc(-c2nn(Cc3ccncc3)c3ccccc23)o1,"male CD-1 mouse, plasma","oral, 10 mg/kg",0.168 µg/mL
OCc1nc2ccc(NCc3ccc(C(F)(F)F)cc3)cc2[nH]1,"male BALB/c mouse, plasma","oral, 10 mg/kg",1.79 µg/mL
COC1=CC(c2ccc[nH]2)=N/C1=C\c1cc(Cc2ccc(OC(F)(F)F)cc2)c(C)[nH]1.Cl,"male CD-1 mouse, liver","oral, 40 mg/kg, single dose",2.66 µg/mL
OCc1ccc(-c2nn(Cc3ccccc3)c3ccccc23)o1,"male CD-1 mouse, plasma","oral, 10 mg/kg",0.22 µg/mL
CC(C)(C)c1sc2ncnc(Oc3c(F)cccc3OC(F)(F)F)c2c1-c1ccc(Cl)cc1,"mouse, plasma","intravenous, 1 mg/kg, single dose",2.56 µg/mL
Cc1ccc(OCC(=O)N[C@@H](Cc2c[nH]c3ccccc23)C(=O)OC(C)C)cc1,"male Sprague-Dawley mouse, plasma","intravenous, 10 mg/kg",1.84 µg/mL
C[C@@H](CN1CCC(n2c(=O)[nH]c3cc(Cl)ccc32)CC1)NC(=O)c1ccc2ccccc2c1,"male CD-1 mouse, brain","intravenous, 1 mg/kg, single dose",0.000236 µg/mL
Cc1ncsc1-c1ccc([C@H](C)NC(=O)[C@@H]2C[C@@H](O)CN2C(=O)[C@@H](NC(=O)CCCCCCCCC(=O)N2CCC(n3cc(-c4ccc5c(c4)CCN5C(=O)Cc4cccc(OC(F)(F)F)c4)c4c(N)ncnc43)CC2)C(C)(C)C)cc1,"male C57BL/6 mouse, plasma","intravenous, 1 mg/kg",3.42 µg/mL
